What is called MIC is the lowest concentration that inhibits growth of the organism. By logP is commonly meant the decadic logarithm of the partition coefficient of the neutral form, usually between octanol and water. Low values mean a more hydrophilic compound, high ones a more lipophilic compound. As usually defined, the solubility is how much of the substance goes into solution per volume. For orientation: MIC50 means an inhibitory concentration at the 50% level, which refers to growth in some studies and to a panel of isolates in others. In general, MIC90 refers to an inhibitory concentration at the 90% level, which refers to growth in some studies and to a panel of isolates in others. A lower MIC90 goes with higher susceptibility.

SMILES strings stand for the structures. Converted amounts (≈) assume the structure as drawn. Some results are limits rather than exact numbers.

Results on 23 molecules are retold here after ChEMBL document CHEMBL4364268, “Carvacrol prodrugs as novel antimicrobial agents” (Eur J Med Chem, 2019).

Data set [1] has as its system Candida albicans. Description: Antifungal activity against Candida albicans after 24 hrs by EUCAST method. The class given is functional.
The nature of data set [2]: n-Octanol/water partition coefficient, log P of compound by HPLC analysis. Type of data set: physicochemical.
The nature of data set [3]: Stability in human plasma by HPLC analysis. The class given is ADME, cell-free. The essentials: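 Compound stock was added to 80% human plasma (diluted with 0.02 M phosphate buffer, pH 7.4) at 37 °C. Samples taken over time were stopped with 0.01 M HCl in methanol and centrifuged 5 min at 5000 g. Supernatant was analysed by HPLC-UV at 274 nm (C18, water/ACN + 0.1% TFA, isocratic, 1 mL/min).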

Data set [4] is described as follows: Aqueous solubility of compound at 50 mg after 1 hr by HPLC analysis. As to conditions: water. Type of data set: physicochemical.
A further data set relates to Candida dubliniensis. Description: Antifungal activity against Candida dubliniensis CBS7987 assessed as zone of inhibition by disc diffusion method. The class given is functional. In short, it runs like this: (§1)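 Disc diffusion on potato dextrose medium with 0.8% agar against Candida strains. Fluconazole and amphotericin B served as positive controls. Inhibition zone was measured in mm.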
In general terms: Agar diffusion results depend on both activity and mobility in agar.

In a further data set the test system is Nakaseomyces glabratus. Kind of data set: Antifungal activity against Candida glabrata ATCC 2001 assessed as zone of inhibition by disc diffusion method. The class given is functional. The essentials:
as §1

Another data set concerns Candida parapsilosis. Description: Antifungal activity against Candida parapsilosis ATCC 22019 assessed as zone of inhibition by disc diffusion method. The class given is functional. The essentials:
as §1

The test system of another data set is Candida tropicalis. Kind of data set: Antifungal activity against Candida tropicalis KUEN 1025 assessed as zone of inhibition by disc diffusion method. The class given is functional. The essentials: as §1
Data set [5] relates to Candida albicans. Description: Antifungal activity against Candida albicans ATCC 10231 assessed as zone of inhibition by disc diffusion method. The class given is functional. The essentials: as §1
The next data set concerns Blood. Kind of data set: Antioxidant activity in human blood assessed as total antioxidant capacity at 10 uM after 48 hrs (reference value: 6.3 +/- 0.5). The class given is functional.
Another data set concerns Streptococcus pyogenes. Description: Antibacterial activity against Streptococcus pyogenes incubated for 18 to 24 hrs by CLSI-based broth microdilution method. Type of data set: functional.
Another data set deals with Acinetobacter baumannii. Kind of data set: Antibacterial activity against Acinetobacter baumannii incubated for 18 to 24 hrs by CLSI-based broth microdilution method. The class given is functional.
Another data set has as its system Pseudomonas aeruginosa. Description: Antibacterial activity against Pseudomonas aeruginosa incubated for 18 to 24 hrs by CLSI-based broth microdilution method. Type of data set: functional.
The subject of another data set is Klebsiella pneumoniae. Description: Antibacterial activity against Klebsiella pneumoniae incubated for 18 to 24 hrs by CLSI-based broth microdilution method. Type of data set: functional. A general note: In broth dilution the organism is exposed to a series of concentrations in liquid medium.
The next data set relates to Escherichia coli. Description: Antibacterial activity against Escherichia coli incubated for 18 to 24 hrs by CLSI-based broth microdilution method. Type of data set: functional.
Another data set deals with Streptococcus agalactiae. Description: Antibacterial activity against Streptococcus agalactiae incubated for 18 to 24 hrs by CLSI-based broth microdilution method. The class given is functional.
Another data set relates to Streptococcus pneumoniae. Kind of data set: Antibacterial activity against Streptococcus pneumoniae incubated for 18 to 24 hrs by CLSI-based broth microdilution method. Type of data set: functional.
Another data set has as its system Enterococcus faecalis. Description: Antibacterial activity against Enterococcus faecalis incubated for 18 to 24 hrs by CLSI-based broth microdilution method. Type of data set: functional.
The subject of data set [6] is Staphylococcus epidermidis. Description: Antibacterial activity against Staphylococcus epidermidis incubated for 18 to 24 hrs by CLSI-based broth microdilution method. The class given is functional.
Another data set relates to Staphylococcus aureus. Description: Antibacterial activity against Staphylococcus aureus incubated for 18 to 24 hrs by CLSI-based broth microdilution method. The class given is functional.

`Cc1ccc(C(C)C)cc1OC(=O)CCC(=O)N[C@@H](CCCNC(=N)N)C(=O)O` displayed an MIC in the data set with Candida albicans [1] of more than 6400 µg/mL.
The same measure, in the same setting: as for `Cc1ccc(C(C)C)cc1OC(=O)CCC(=O)N[C@@H](CCCCN)C(=O)O`, the figure is more than 6400 µg/mL; as for `Cc1ccc(C(C)C)cc1OC(=O)CCCC(=O)NCC(=O)O`, more than 6400 µg/mL; as for `Cc1ccc(C(C)C)cc1OC(=O)CCCC(=O)O`, more than 6400 µg/mL.
In the data set on Candida albicans [1], `Cc1ccc(C(C)C)cc1OC(=O)CCC(=O)NCC(=O)O` gave an MIC of 6400 µg/mL (≈ 20800 µM).
The same measure, in the same setting: under `Cc1ccc(C(C)C)cc1OC(=O)CCCC(=O)N[C@@H](CCCNC(=N)N)C(=O)O` stands more than 6400 µg/mL.
`Cc1ccc(C(C)C)cc1OC(=O)CCC(=O)N[C@@H](Cc1c[nH]cn1)C(=O)O` displayed a logP in data set [2] of less than 2.4. In the data set on Candida albicans [1], this molecule had an MIC of more than 6400 µg/mL.
As for `Cc1ccc(C(C)C)cc1OC(=O)CCCC(=O)N[C@@H](CCCCN)C(=O)O`, the MIC against Candida albicans [1] is more than 6400 µg/mL.
On the same count and under the same terms, as for `CC(C)=CCC[C@@H](C)CC(=O)Oc1cc(C(C)C)ccc1C`, the figure is more than 6400 µg/mL.
On the same count and under the same terms, as for `CC(C)=CC(=O)Oc1cc(C(C)C)ccc1C`, the figure is more than 6400 µg/mL.
Consider `CC(C)=CCOc1cc(C(C)C)ccc1C`, for which the K in data set [3] came out at 0.0294 h⁻¹.
Turning to `Cc1ccc(C(C)C)cc1OC(=O)CCC(=O)NCCN.Cl`, in the data set on Candida albicans [1], inhibition of growth (MIC) required 3200 µg/mL.
In the case of `Cc1ccc(C(C)C)cc1OC(=O)CCCC(=O)N[C@@H](Cc1c[nH]cn1)C(=O)O`, in data set [2], the logP is less than 2.4. The amount in solution in data set [4] (solubility at 1 h) came to 3330 µg/mL (≈ 8300 µM). In the data set on Candida albicans [1], the MIC is more than 6400 µg/mL.
Molecule `Cc1ccc(C(C)C)cc1OC(=O)CCC(=O)NCCN(C)C.Cl` came in with a minimal inhibitory concentration (MIC) against Candida albicans [1] of more than 6400 µg/mL.
Regarding `CC(C)=CCC/C(C)=C/COc1cc(C(C)C)ccc1C`, the K in data set [3] stood at 0.1716 h⁻¹.
In the data set with Candida albicans [1], `Cc1ccc(C(C)C)cc1OC(=O)CCCC(=O)NCCN.Cl` gave an MIC of more than 6400 µg/mL.
Molecule `CC(C)=CCC/C(C)=C/C(=O)Oc1cc(C(C)C)ccc1C` displayed an MIC against Candida albicans [1] of more than 6400 µg/mL.
Still for that read-out and setting: as for `CC(C)=CCC/C(C)=C/CC/C(C)=C/COc1cc(C(C)C)ccc1C`, the figure is more than 6400 µg/mL; as for `Cc1ccc(C(C)C)cc1OC(=O)CCCC(=O)NCCN(C)C.Cl`, more than 6400 µg/mL.
For the molecule `C[C@@H]1[C@H](O)[C@@H](C)/C=C/C=C/C=C/C=C/C=C/C=C/C=C/[C@H](O[C@@H]2O[C@H](C)[C@@H](O)[C@H](N)[C@@H]2O)C[C@@H]2O[C@](O)(C[C@@H](O)C[C@@H](O)[C@H](O)CC[C@@H](O)C[C@@H](O)CC(=O)O[C@H]1C)C[C@H](O)[C@H]2C(=O)O` [AMPHOTERICIN B], the “inhibition zone (IZ)” value stood at 10 mm in the data set with Candida dubliniensis; 12 mm in the data set on Nakaseomyces glabratus; 9 mm with Candida parapsilosis; 10 mm in the data set on Candida tropicalis; 10 mm in the data set on Candida albicans [5].
Take `O=C1O[C@H]([C@@H](O)CO)C(O)=C1O` [ASCORBIC ACID]: in the data set on Blood, the Activity stood at 19.4.
`Cc1ccc(C(C)C)cc1O` [CARVACROL]: in data set [2], the logP was found to be 3.5. Also, the “inhibition zone (IZ)” value in the data set with Candida dubliniensis came out at 7 mm; in the data set with Nakaseomyces glabratus, 8 mm; in the data set on Candida parapsilosis it was 7 mm; with Candida tropicalis, 10 mm; in the data set with Candida albicans [5], 9 mm. Moreover, the MIC in the data set with Candida albicans [1] is 1250 µg/mL (≈ 8320 µM); in the data set with Streptococcus pyogenes it was 64 to 256 µg/mL (≈ 426 to 1700 µM); with Acinetobacter baumannii it was 64 to 256 µg/mL (≈ 426 to 1700 µM); in the data set on Pseudomonas aeruginosa, not below 512 µg/mL; against Klebsiella pneumoniae, 512 µg/mL (≈ 3410 µM); against Escherichia coli, 256 µg/mL (≈ 1700 µM). Further, the MIC was 256 to 512 µg/mL (≈ 1700 to 3410 µM) in the data set on Streptococcus agalactiae; 64 to 256 µg/mL (≈ 426 to 1700 µM) with Streptococcus pneumoniae; 128 to 512 µg/mL (≈ 852 to 3410 µM) against Enterococcus faecalis; 256 µg/mL (≈ 1700 µM) in data set [6]; 256 µg/mL (≈ 1700 µM) with Staphylococcus aureus. For the same molecule, the MIC50 in the data set with Streptococcus pyogenes is 128 µg/mL (≈ 852 µM); in the data set on Acinetobacter baumannii it was 128 µg/mL (≈ 852 µM); in the data set on Pseudomonas aeruginosa, more than 512 µg/mL; against Klebsiella pneumoniae, 512 µg/mL (≈ 3410 µM); in the data set with Escherichia coli, 256 µg/mL (≈ 1700 µM); against Streptococcus agalactiae, 256 µg/mL (≈ 1700 µM). The MIC50 in the data set with Streptococcus pneumoniae is 128 µg/mL (≈ 852 µM); in the data set on Enterococcus faecalis, 256 µg/mL (≈ 1700 µM); in data set [6] it was 256 µg/mL (≈ 1700 µM); against Staphylococcus aureus it was 256 µg/mL (≈ 1700 µM). The MIC90 against Streptococcus pyogenes was 256 µg/mL (≈ 1700 µM); with Acinetobacter baumannii, 256 µg/mL (≈ 1700 µM); in the data set on Pseudomonas aeruginosa, more than 512 µg/mL; against Klebsiella pneumoniae it was 512 µg/mL (≈ 3410 µM); in the data set with Escherichia coli, 256 µg/mL (≈ 1700 µM); against Streptococcus agalactiae it was 512 µg/mL (≈ 3410 µM). The MIC90 (in the data set with Streptococcus pneumoniae; with Enterococcus faecalis; in data set [6]; in the data set on Staphylococcus aureus) was 256 µg/mL (≈ 1700 µM) in each case.
`OC(Cn1cncn1)(Cn1cncn1)c1ccc(F)cc1F` [FLUCONAZOLE] returned an MIC with Candida albicans [1] of 250 µg/mL (≈ 816 µM).
